Reference: ChEMBL document CHEMBL2346529, “The human Aurora kinase inhibitor danusertib is a lead compound for anti-trypanosomal drug discovery via target repurposing” (Eur J Med Chem, 2013)
Activity calls are given as the source filed them. The calls are words filed in the database; no cut-off is given here.

How the values were obtained:
[1] = Selectivity ratio of EC50 for human MOLT4 cells to EC50 for bloodstream form of Trypanosoma brucei brucei Lister 427 90-13; type: ADME, cell-based, MOLT-4; settings: read-out: Ratio EC50
Summary of the method: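 The ratio is MOLT-4 EC50 over T. b. brucei 90-13 EC50. BF 90-13 cells in HMI-9 with G418 and hygromycin B were seeded at 1×10^5 cells/mL and exposed 48 h to 8 concentrations (50 nM–8 μM final, 0.2% DMSO) in triplicate. MOLT-4 cells were treated 4 days. Both were read by CTB fluorescence, with EC50 fitted from inhibition curves.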

Trypanosoma brucei = assay: Inhibition of NH3-AU1 epitope-tagged recombinant Trypanosoma brucei AUK1 expressed in procyclic form trypanosome AnTat1.1 assessed as decrease in myelin basic protein phosphorylation at 500 nM preincubated for 5 mins by pull down assay in presence of [gamma-32P]ATP
Summary of the method: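 AU1-tagged TbAUK1 came from procyclic AnTat1.1 cells pretreated with 16 μM MG132 for 3 h. Lysate was pre-cleared and immunoprecipitated overnight at 4°C on AU1 beads. Bead kinase was mixed with 160 μg myelin basic protein in Hepes/KCl/NaF/MgCl2/DTT buffer, pH 7.4, with drug preincubated 5 min. Reactions were started with 8 μM ATP plus [γ-32P]ATP and run 30 min at 30°C. Products were read by SDS-PAGE autoradiography.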

[2] = system: Trypanosoma brucei brucei; assay: Antitrypanosomal activity against bloodstream form of Trypanosoma brucei brucei Lister 427 90-13 assessed as inhibition of growth in log phase after 48 hrs by Cell Titer Blue end-point assay; type: functional, organism-based; settings: Lister 427 90-13, 48 h
Summary of the method: (§1)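 Dose-response: at least 8 final concentrations (50 nM–8 μM, 0.2% DMSO), each in triplicate, on log-phase bloodstream-form cells at 1×10^5 cells/mL. Incubation was 48 h at 37°C, 5% CO2, followed by a 3 h CellTiter-Blue fluorescence read with background subtracted. EC50 was derived from inhibition curves. YTat1.1 was culture-adapted from rat blood in HMI-9 with FBS and Serum Plus; its data come from 2–3 independent experiments. 90-13 was grown in HMI-9 with G418 and hygromycin B.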

MOLT-4 = assay: Cytotoxicity against human MOLT4 cells assessed as inhibition of cell growth after 4 days by Cell Titer Blue end-point assay; type: cell-based; settings: MOLT-4, 96 h
Summary of the method: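 MOLT-4 cells in RPMI 1640 with 20% FBS were seeded at 5×10^4 cells/mL and grown 24 h before inhibitor was added. There were 8 concentrations in triplicate, spanning 50 nM to 30 μM final. Treatment lasted 4 days, then CTB was added for 3 h at 37°C. Fluorescence was read at 560Ex/590Em, with cell-free background subtracted and DMSO-only wells taken as 100%. EC50 was fitted from inhibition curves.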

[3] = system: Trypanosoma brucei brucei; assay: Antitrypanosomal activity against bloodstream form of Trypanosoma brucei brucei assessed as inhibition of growth in log phase at 1 uM after 48 hrs by Cell Titer Blue end-point assay; settings: read-out: GI
[4] = system: Trypanosoma brucei brucei; assay: Antitrypanosomal activity against bloodstream form of Trypanosoma brucei brucei Lister 427 90-13 assessed as inhibition of growth in log phase at 1 uM after 48 hrs by Cell Titer Blue end-point assay; type: functional; settings: Lister 427 90-13, 48 h
Summary of the method: (§2)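 Log-phase bloodstream-form cells were seeded at 1×10^5 cells/mL and exposed to compound at a single concentration (0.2% DMSO) for 48 h (4 doublings). AnTat1.1A cells were grown in HMI-9 with 10% FBS and 10% Serum Plus. 90-13 cells were grown in HMI-9 with G418 (2.5 μg/mL) and hygromycin B (5 μg/mL). Cells were pelleted and incubated 3 h at 37°C with CellTiter-Blue. Fluorescence was read at 560/590 nm, background-subtracted and normalized to DMSO controls.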

[5] = system: Trypanosoma brucei rhodesiense; assay: Antitrypanosomal activity against bloodstream form of Trypanosoma brucei rhodesiense YTat1.1 assessed as inhibition of growth in log phase after 48 hrs by Cell Titer Blue end-point assay; type: functional, organism-based; settings: YTat1.1, 48 h; summary of the method: as §1
[6] = system: Trypanosoma brucei brucei; assay: Antitrypanosomal activity against bloodstream form of Trypanosoma brucei brucei AnTat1.1A assessed as inhibition of growth in log phase at 10 uM after 48 hrs by Cell Titer Blue end-point assay; type: functional; summary of the method: as §2
[7] = Selectivity ratio of EC50 for human MOLT4 cells to EC50 for bloodstream form of Trypanosoma brucei rhodesiense YTat1.1; type: ADME, cell-based, MOLT-4; settings: read-out: Ratio EC50
Summary of the method: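 Ratio of MOLT-4 EC50 to YTat1.1 EC50. MOLT-4 cells were grown in RPMI 1640 with 20% FBS, seeded at 5×10^4 cells/mL and grown 24 h before compound was added. Treatment used 8 triplicate concentrations between 50 nM and 30 μM for 4 days, followed by a 3 h CellTiter-Blue read at 37°C. The parasite EC50 came from a 48 h CellTiter-Blue dose-response (50 nM–8 μM).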

[8] = system: Trypanosoma brucei brucei; assay: Antitrypanosomal activity against bloodstream form of Trypanosoma brucei brucei AnTat1.1A assessed as inhibition of growth in log phase at 1 uM after 48 hrs by Cell Titer Blue end-point assay; type: functional; summary of the method: as §2
[9] = system: Trypanosoma brucei brucei; assay: Antitrypanosomal activity against bloodstream form of Trypanosoma brucei brucei Lister 427 90-13 assessed as inhibition of growth in log phase at 10 uM after 48 hrs by Cell Titer Blue end-point assay; type: functional; settings: Lister 427 90-13, 48 h; summary of the method: as §2

| SMILES | selectivity ratio [1] | inhibition (Trypanosoma brucei) | EC50 [2] [µM] | EC50 (MOLT-4) [µM] | inhibition of growth at 1 µM [3] [%] | inhibition at 1 µM [4] [%] | EC50 [5] [µM] | inhibition at 10 µM [6] [%] | selectivity ratio [7] | inhibition at 1 µM [8] [%] | inhibition at 10 µM [9] [%] |
| --- | --- | --- | --- | --- | --- | --- | --- | --- | --- | --- | --- |
| CN1CCN(c2ccc(C(=O)Nc3n[nH]c4c3CN(C(=O)c3ccccc3)C4)cc2)CC1 | 0.05 | inactive | 11.1 | 0.54 | – | – | – | – | – | – | – |
| COC(C(=O)N1Cc2[nH]nc(NC(=O)c3ccc(N4CCN(C)CC4)cc3)c2C1)c1ccccc1 (racemic) | – | – | – | 4.13 | > 60 | 15 | 0.61 | 97 | 6.8 | 77 | 25 |
| CN1CCN(c2ccc(C(=O)Nc3n[nH]c4c3CN(C(=O)Cc3cc(F)cc(F)c3)C4)cc2)CC1 | – | – | 0.59 | 0.63 | > 60 | 37 | 0.91 | 98 | 0.7 | 98 | 99 |
| CN1CCN(c2ccc(C(=O)Nc3n[nH]c4c3CN(C(=O)Cc3cccc(Cl)c3)C4)cc2)CC1 | – | – | 0.85 | 4 | > 60 | 33 | 0.58 | 98 | 6.9 | 35 | 98 |
| CCS(=O)(=O)Nc1ccc2c(c1)/C(=C(/Nc1ccc(CN3CCCCC3)cc1)c1ccccc1)C(=O)N2 | – | Active | – | – | – | – | – | – | – | – | – |
| CN1CCN(c2ccc(C(=O)Nc3n[nH]c4c3CN(C(=O)Cc3c(F)cc(F)cc3F)C4)cc2)CC1 | – | – | – | – | – | 41 | – | 100 | – | 23 | 72 |
| CN1CCN(c2ccc(C(=O)Nc3n[nH]c4c3CN(C(=O)Nc3ccccc3)C4)cc2)CC1 | 0.58 | Active | 6.1 | 3.55 | – | – | – | – | – | – | – |
| CO[C@@H](C(=O)N1Cc2[nH]nc(NC(=O)c3ccc(N4CCN(C)CC4)cc3)c2C1)c1ccccc1 [DANUSERTIB] | – | Active | 0.6 | – | – | – | 0.15 | – | – | – | – |
| CO[C@@H](C(=O)N1Cc2n[nH]c(NC(=O)c3ccc(N4CCN(C)CC4)cc3)c2C1)c1ccccc1 [DANUSERTIB] | 0.25 | – | – | – | – | – | – | – | 1 | – | – |
| CCc1cccc(CC)c1NC(=O)N1Cc2[nH]nc(NC(=O)c3ccc(N4CCN(C)CC4)cc3)c2C1 [PHA-680632] | – | Active | 4 | 0.22 | – | – | 1.25 | – | – | – | – |
| CN1CCN(c2ccc(C(=O)Nc3n[nH]c4c3CN(C(=O)Cc3ccc(F)c(F)c3)C4)cc2)CC1 | – | – | – | – | – | 29 | – | 98 | – | 18 | 53 |
| Cc1ccc(C(C)C(=O)N2Cc3[nH]nc(NC(=O)c4ccc(N5CCN(C)CC5)cc4)c3C2)cc1 (racemic) | – | – | – | 5.48 | > 60 | 19 | 0.86 | 100 | 6.4 | 19 | 100 |
| Cc1ccc(S(=O)(=O)N2Cc3[nH]nc(NC(=O)c4ccc(N5CCN(C)CC5)cc4)c3C2)cc1 | 0.16 | Active | 5.7 | 0.94 | – | – | – | – | – | – | – |
| Cc1cc(C)cc(CC(=O)N2Cc3[nH]nc(NC(=O)c4ccc(N5CCN(C)CC5)cc4)c3C2)c1 | – | – | 2.56 | 4.46 | > 60 | 26 | 1.04 | 99 | 4.3 | 85 | 100 |
| CC(C)C(C(=O)N1Cc2[nH]nc(NC(=O)c3ccc(N4CCN(C)CC4)cc3)c2C1)c1ccccc1 (racemic) | – | – | 0.67 | – | > 60 | 62 | 0.4 | 99 | 6.3 | 99 | 100 |
| Cc1nc(CC(=O)N2Cc3[nH]nc(NC(=O)c4ccc(N5CCN(C)CC5)cc4)c3C2)cs1 | – | – | – | – | – | 8 | – | 53 | – | 23 | 14 |
| CN1CCN(c2ccc(C(=O)Nc3n[nH]c4c3CN(C(=O)Cc3cc(F)ccc3F)C4)cc2)CC1 | – | – | – | – | – | 37 | – | 98 | – | 6 | 97 |
| CN1CCN(c2ccc(C(=O)Nc3n[nH]c4c3CN(C(=O)Cc3ccc(F)cc3F)C4)cc2)CC1 | – | – | – | – | – | 40 | – | 98 | – | 6 | 62 |
| Cc1nc(C)c(CC(=O)N2Cc3[nH]nc(NC(=O)c4ccc(N5CCN(C)CC5)cc4)c3C2)s1 | – | – | – | – | – | 6 | – | 35 | – | 13 | 12 |
| CN1CCN(c2ccc(C(=O)Nc3n[nH]c4c3CN(C(=O)Cc3cc(F)cc(F)c3F)C4)cc2)CC1 | – | – | – | 2.31 | > 60 | 26 | 2 | 99 | 1.2 | 44 | 94 |
| CN1CCN(c2ccc(C(=O)Nc3n[nH]c4c3CN(C(=O)Cc3cccc5ccccc35)C4)cc2)CC1 | – | – | – | 14.2 | > 60 | 26 | 0.61 | 98 | 23 | 82 | 100 |
| Cc1[nH]c2ccccc2c1CC(=O)N1Cc2[nH]nc(NC(=O)c3ccc(N4CCN(C)CC4)cc3)c2C1 | – | – | – | – | > 60 | 34 | 1.2 | 98 | 1 | 62 | 63 |
| CCc1cccc(CC)c1NC(=O)N1Cc2n[nH]c(NC(=O)c3ccc(N4CCN(C)CC4)cc3)c2C1 [PHA-680632] | 0.06 | – | – | – | – | – | – | – | 0.18 | – | – |
| CN1CCN(c2ccc(C(=O)Nc3n[nH]c4c3CN(C(=O)Cc3c(F)cccc3F)C4)cc2)CC1 | – | – | – | – | – | 32 | – | 97 | – | 20 | 66 |
| Cc1ccc(C)c(CC(=O)N2Cc3[nH]nc(NC(=O)c4ccc(N5CCN(C)CC5)cc4)c3C2)c1 | – | – | – | 2.65 | > 60 | 18 | 1.2 | 99 | 2.2 | 34 | 100 |
| CN1CCN(c2ccc(C(=O)Nc3n[nH]c4c3CN(C(=O)Cc3c(F)ccc(F)c3F)C4)cc2)CC1 | – | – | – | 2.22 | > 60 | 14 | 0.32 | 98 | 6.9 | 52 | 77 |
| CN1CCN(c2ccc(C(=O)Nc3n[nH]c4c3CN(C(=O)CC3CC(=O)c5ccccc53)C4)cc2)CC1 (racemic) | – | – | – | – | – | 27 | – | 79 | – | 34 | 35 |
